From PubChem BioAssay
The list is not random: actives were taken first. Their share in the collection is about 3.6%.
SR-BI DiI-HDL act: activators of SR-BI mediated DiI-HDL uptake, primary screen, ldlA[mSR-BI] CHO cells, DiI fluorescence; 3 h; 100 = double the neutral-control signal; activation, % at 12.5 µM; 320,000 tested, 0.096% active; AID 504775, 2011;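 active means mean replicate activation of at least 60% and every replicate at or above 60%; inconclusive means mean or all-replicate condition met, but not both; inactive means mean below 60% and not all replicates reaching 60%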;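 further: 0% = median plate neutral-control signal and 100% = twice that signal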
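Material – SR-BI-overexpressing, LDLR-lacking CHO cells · Medium – BSA-supplemented, HEPES-buffered Ham's F12, pH 7.4 · Doses – single concentration · Times – compound with DiI-HDL co-incubation, 3 h at 37 °C · Measured by – bottom-read fluorescence, 550/595 nm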
SR-BI HDL uptake: inhibitors of SR-BI mediated HDL lipid uptake, primary screen, ldlA[mSR-BI] cells, fluorescence, single point. 320,000 tested, 0.96% active. ldlA[mSR-BI] CHO cells, DiI-HDL uptake fluorescence, 3 h. Scavenger receptor class B member 1 (Mus musculus), Q61009. inhibition, % at 12.5 µM. AID 488896, 2010;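 active means mean replicate inhibition of at least 70% and a set share of replicates each scoring 70 or more; inconclusive means meets just one of the two criteria; inactive means fails both criteria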;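 further: 0% = median of neutral control wells and 100% = median of positive control wells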
Target sequence (Q61009 whole entry, looked up): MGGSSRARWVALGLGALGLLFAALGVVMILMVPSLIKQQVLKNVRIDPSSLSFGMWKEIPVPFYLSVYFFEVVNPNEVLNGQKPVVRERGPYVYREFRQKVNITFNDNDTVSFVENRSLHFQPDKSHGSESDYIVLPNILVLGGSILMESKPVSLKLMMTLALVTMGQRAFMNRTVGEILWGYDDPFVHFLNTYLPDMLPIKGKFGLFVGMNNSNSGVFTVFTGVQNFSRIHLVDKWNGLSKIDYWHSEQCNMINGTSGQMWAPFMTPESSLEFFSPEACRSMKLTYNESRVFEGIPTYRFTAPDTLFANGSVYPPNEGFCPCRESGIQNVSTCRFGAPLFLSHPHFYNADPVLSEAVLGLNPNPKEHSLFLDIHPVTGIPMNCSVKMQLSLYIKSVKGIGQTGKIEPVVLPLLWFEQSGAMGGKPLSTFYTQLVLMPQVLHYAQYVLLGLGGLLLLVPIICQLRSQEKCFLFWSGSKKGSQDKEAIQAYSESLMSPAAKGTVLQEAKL
MITF act: activators of MITF-driven TRPM1 promoter reporter, primary screen, cell-based, SK-MEL-5, luciferase, single point; 300,000 tested, 0.75% active; SK-MEL-5 TRPM1-promoter luciferase, 24 h; % of positive control, neutral wells = 0; activation, % at 12.5 µM;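 active means mean activation of at least 80% with every replicate also reaching 80%; inconclusive means mean reaches 80% but some replicate falls short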;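 further: 0% = neutral control wells and 100% = parthenolide positive control wells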
HSF1 activator: HSF-1 activators, primary screen, NIH3T3-HGL cells, MG132 stress, luminescence, single point; AID 504408, 2011; activation, % at 9 µM; 300,000 tested, 1.7% active; NIH3T3-HGL HSF-1 luciferase reporter, 8 h; 100% = twice DMSO control signal;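 active means mean replicate activation of at least 50% with a set share of replicates each reaching 50%; inconclusive means only one of those two conditions met; inactive means mean below 50% and too few replicates reaching it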;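 further: 0% = median of the neutral control wells and 100% = twice that signal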
Wnt bcat act: Wnt/beta-catenin pathway activators, primary screen, cell-based, plate reader, single point; Wnt/beta-catenin reporter cell assay, activator; activation, % at 9.35 µM; AID 743398, 2014; 300,000 tested, 1.2% active; in the data active means activation above about 30%, passing the limit was not always enough; inconclusive means no clear call, values can overlap the other calls;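 further: 0% = neutral control wells and 100% = positive control wells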
* hit, by the source's call; u = inconclusive; x = no result shown.

SMILES	SR-BI DiI-HDL act	SR-BI HDL uptake	MITF act	HSF1 activator	Wnt bcat act
CC(=O)Nc1ccc(NC(=S)NC(=O)/C=C/c2ccc(Cl)cc2)cc1	-46	46	5	-11	-11
CC(C)(C)S(=O)N1C[C@@H]2CC(=O)C=C2[C@H]1CCO (some centres not stated)	x	x	x	x	0
O=C(COc1ccc(Cl)cc1)Nc1ncc([N+](=O)[O-])s1	-15	15	15	78*	38*
C=CCn1c(=O)c(C(=O)Nc2ccccc2O)c(O)c2ccccc21	4	-4	-4	26	x
C[C@H]1CN([C@@H](C)CO)C(=O)CCCn2cc(nn2)CO[C@@H]1CN(C)S(C)(=O)=O	x	x	x	x	-1
O=C(c1cc(-c2ccc(Cl)cc2Cl)on1)N1CCOCC1	-8	8	-10	31	8
CCC(=O)Nc1cc(=O)[nH]c2nc(-c3ccc(Cl)cc3)nn12	x	x	4	-8	39*
CN1CC(=O)N2C(c3ccc(Cl)cc3)c3[nH]c4ccccc4c3C[C@H]2C1=O (some centres not stated)	-50	50	1	6	15
CC(C)(C)C1CCC(CN2CCC(CN3C(=O)C(=O)NC[C@@H]3Cc3ccccc3)CC2)CC1 (some centres not stated)	-15	15	18	x	11
NS(=O)(=O)c1ccc(N/N=C/c2cn(-c3ccccc3)nc2-c2cccs2)c([N+](=O)[O-])c1	-104	104*	6	11	-4
NS(=O)(=O)c1ccc(CCNC(=O)c2cc(-c3ccc(Br)cc3)nc3ccccc23)cc1	-56	56	21	23	-2
Cc1ccc(C(=O)OCC(=O)Nc2nc(-c3ccccc3)cs2)cc1NC(=O)c1ccco1	-83	83*	18	3	-1
CCC(c1nc2ccccc2[nH]1)n1c(C)nc2ccccc21 (configuration not stated)	x	x	x	x	0
Cc1ccc(NC2=C(NC(=O)c3ccccc3)C(=O)c3ccccc3C2=O)cc1Cl	-79	79*	-66	48	3
Nc1ccc(-c2nc3ccc([N+](=O)[O-])cc3[nH]2)cc1	-18	18	10	16	59*
Clc1ccc(OCCSc2ncccn2)cc1	15	-15	100*	16	x
Nc1ccn([C@@H]2O[C@H](C(=O)N[C@H](Cc3ccccc3)C(=O)N[C@H]3CCCCNC3=O)[C@@H](O)[C@H]2O)c(=O)n1	x	x	x	x	2
CC(=O)c1sc(NC(=O)c2ccc(F)c(F)c2)nc1C	-12	12	23	12	x
CCOc1ccc(CNC(=O)c2ccc3c(c2)N(CC)CCS3)cc1	-16	16	-8	55*	0
C(=C\c1ccco1)/c1nc2ccccc2[nH]1	-2	2	-2	-9	52*
CC1=[N+](C)c2c(ccc3cccnc23)C1(C)C	97*	-97	27	x	-6
C(#CC1CCCC1)c1ccc2c(c1)COc1c3ccccc3nn1-2	-1	5	119*	3	42*
O=C(NN1C(=O)C2C3c4ccccc4C(c4ccccc43)C2C1=O)C1CC1 (configuration not stated)	2	-2	-5	x	51*
CC(C)(O)C(=O)N/N=C\c1ccc(OC/C=C/c2ccccc2)cc1	-11	11	105*	36	13
C=CCc1ccccc1OCC(=O)O	x	x	-11	-14	34*
SMILES	SR-BI DiI-HDL act	SR-BI HDL uptake	MITF act	HSF1 activator	Wnt bcat act
O=C(CCCN1C(=O)S/C(=C/C=C/c2ccccc2)C1=O)Nc1ccc(C(=O)O)cc1	10	-10	18	20	6
CNc1cc(CSc2ccc(Cl)cc2)nc(C)n1	-8	8	80	71*	10
Fc1ccc(CNCc2ccccc2Cl)cc1	5	-5	17	-61	34*
Cc1ccccc1-c1cc(=O)c2ccccc2o1	-22	22	1	x	5
O=C(Cc1csc(-c2ccccc2)n1)NCc1ccc(F)cc1	9	-9	-11	6	-2
COc1ccc(-c2cn3cccnc3n2)cc1NC(=O)C(C)C	5	-5	7	10	1
O=C(NCc1cccs1)c1csc(COCCO)n1	x	x	x	x	1
O=[N+]([O-])c1ccc(COc2ccc(CN3CCCCC3)cc2)cc1	20	-20	u	x	9
